Key:
CNE = test: Antitumor activity against human CNE cells after 24 hrs by MTT assay; type: functional, cell-based
Outline: (§1)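 Seeded at 5.0 × 10⁴ cells/mL and cultured 24 h, then exposed 24 h to serial dilutions made from a DMSO solution. MTT (5 mg/mL) added for 4 h, formazan dissolved in DMSO, A570 read. IC50 taken by linear regression of concentration-response curves; mean of at least three independent experiments.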

K562 = test: Antitumor activity against human K562 cells after 24 hrs by MTT assay; type: functional, cell-based; details: K562, 24 h; outline: as §1
MDA-MB-231 = test: Antitumor activity against human MDA-MB-231 cells after 24 hrs by MTT assay; type: functional, cell-based; details: MDA-MB-231, 24 h; outline: as §1
MCF7 = test: Antitumor activity against human MCF7 cells after 24 hrs by MTT assay; type: functional, cell-based; details: MCF7, 24 h; outline: as §1
[1] = Cytotoxicity against human HSF cells after 24 hrs by MTT assay; type: cell-based; outline: as §1
L929 = test: Cytotoxicity against mouse L929 cells after 24 hrs by MTT assay; type: cell-based; details: L929, 24 h; outline: as §1
HCT-15 = test: Antitumor activity against human HCT15 cells after 24 hrs by MTT assay; type: functional, cell-based; details: HCT-15, 24 h; outline: as §1
CCRF S-180 [2] = test: Antitumor activity against mouse S180 cells xenografted in KM mouse assessed as decrease in tumor weight at 25 mg/kg, ip administered qd for 9 days measured on 10th day (reference value: 2.07+/- 0.42g); type: functional; details: route intraperitoneal
Outline: (§2)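 S-180 sarcoma cells (2 × 10⁶ in 0.2 ml saline) injected subcutaneously at the femur of male SPF KM mice, seven weeks old, 18–22 g; groups of 10. Dosing began 24 h later, i.p. once daily for 9 days, in 0.5% DMSO/1% Tween 80 diluted with saline; controls received vehicle. Body weight followed; tumors excised and weighed on day 10. Inhibition = (control − treated mean tumor weight)/control × 100%.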

Mus musculus = test: Toxicity in KM mouse harboring mouse S180 cells xenograft assessed as body weight change at 25 mg/kg, ip administered qd for 9 days measured on 10th day (reference value: +39.1%); type: organism-based, CCRF S-180; parameters: dose 25 mg/kg, route intraperitoneal; details: in vivo, 216 h; outline: as §2
CCRF S-180 [3] = test: Antitumor activity against mouse S180 cells xenografted in KM mouse assessed as tumor weight inhibition rate at 25 mg/kg, ip administered qd for 9 days measured on 10th day; type: functional; details: CCRF S-180, ip, 216 h, route intraperitoneal; outline: as §2

**Q.** Which IC50 (CNE) does the source give for COc1cc([C@@H](CC=C(C)C)OC(C)=O)c(OC)c2c1C(=O)C=CC2=O here?
**A.** 58 µM

**Q.** What about the IC50 (K562) of the same compound?
**A.** 15.3 µM

**Q.** What about the IC50 (MDA-MB-231) of the same compound?
**A.** 3.4 µM

**Q.** What about the IC50 (MCF7) of the same compound?
**A.** 4.9 µM

**Q.** What about the IC50 [1] of the same compound?
**A.** > 100 µM

**Q.** What about the IC50 (L929) of the same compound?
**A.** > 100 µM

**Q.** What about the IC50 (HCT-15) of the same compound?
**A.** 19.3 µM

**Q.** For COc1cc([C@@H](CC=C(C)C)OC(=O)c2ccco2)c(OC)c2c1C(=O)C=CC2=O, which IC50 (MDA-MB-231) is on record?
**A.** 1.3 µM

**Q.** What about the IC50 (MCF7) of the same compound?
**A.** 2.7 µM

**Q.** And the IC50 [1]?
**A.** > 100 µM

**Q.** For COc1ccc(/C=C/C(=O)O[C@H](CC=C(C)C)c2cc(OC)c3c(c2OC)C(=O)C=CC3=O)cc1OC, which IC50 (MDA-MB-231) is on record?
**A.** 5 µM

**Q.** What about the IC50 (MCF7) of the same compound?
**A.** 7.7 µM

**Q.** And the IC50 [1]?
**A.** > 100 µM

**Q.** With COc1cc([C@@H](CC=C(C)C)OC(=O)C2CCCO2)c(OC)c2c1C(=O)C=CC2=O (stereo partly specified) as the compound, how does the IC50 (CNE) read?
**A.** 20.6 µM

**Q.** And the IC50 (K562)?
**A.** 11.2 µM

**Q.** What about the IC50 (MDA-MB-231) of the same compound?
**A.** 0.6 µM

**Q.** What about the IC50 (MCF7) of the same compound?
**A.** 2.5 µM

**Q.** What about the IC50 [1] of the same compound?
**A.** > 100 µM

**Q.** What about the IC50 (L929) of the same compound?
**A.** > 100 µM

**Q.** And the IC50 (HCT-15)?
**A.** 18.6 µM

**Q.** Which results are given for COc1cc([C@H](O)CC=C(C)C)c(OC)c2c1C(=O)C=CC2=O?
**A.** IC50 (MDA-MB-231): 4.1 µM; IC50 (MCF7): 9.2 µM; IC50 [1]: 79.6 µM

**Q.** Which IC50 (MDA-MB-231) does the source give for CCC(=O)O[C@H](CC=C(C)C)c1cc(OC)c2c(c1OC)C(=O)C=CC2=O here?
**A.** 2.5 µM

**Q.** And the IC50 (MCF7)?
**A.** 6.2 µM

**Q.** What about the IC50 [1] of the same compound?
**A.** 78.6 µM

**Q.** For COc1cc([C@@H](CC=C(C)C)OC(=O)c2ccoc2)c(OC)c2c1C(=O)C=CC2=O, which IC50 (MDA-MB-231) is on record?
**A.** 0.4 µM

**Q.** What about the IC50 (MCF7) of the same compound?
**A.** 1.3 µM

**Q.** What about the IC50 [1] of the same compound?
**A.** > 100 µM

**Q.** Which results are given for COc1ccc(OC)c2c1C(=O)C=C([C@@H](CC=C(C)C)OC(=O)C1CCCO1)C2=O (stereo partly specified)?
**A.** IC50 (CNE): 16.5 µM; IC50 (MDA-MB-231): 2.1 µM; IC50 (L929): > 100 µM; IC50 (HCT-15): 12.7 µM

**Q.** With CC(C)=CC[C@@H](O)C1=CC(=O)c2c(O)ccc(O)c2C1=O [SHIKONIN] as the compound, how does the IC50 (CNE) read?
**A.** 0.7 µM

**Q.** And the IC50 (MDA-MB-231)?
**A.** 6.6 µM

**Q.** What about the IC50 (L929) of the same compound?
**A.** 3.2 µM

**Q.** And the IC50 (HCT-15)?
**A.** 7.3 µM

**Q.** Which results are given for COc1ccc(C(=O)O[C@H](CC=C(C)C)c2cc(OC)c3c(c2OC)C(=O)C=CC3=O)cc1?
**A.** IC50 (MDA-MB-231): 1.4 µM; IC50 (MCF7): 8.3 µM; IC50 [1]: 88.3 µM

**Q.** Which results are given for O=c1[nH]cc(F)c(=O)[nH]1 [FLUOROURACIL]?
**A.** Activity (CCRF S-180 [2]): 1.11 g; Activity (Mus musculus): 34.7%; inhibition in vivo at 25 mg/kg (CCRF S-180 [3]): 46.5%

**Q.** With COc1cc([C@@H](CC=C(C)C)OC(=O)C2CCOC2)c(OC)c2c1C(=O)C=CC2=O (stereo partly specified) as the compound, how does the IC50 (MDA-MB-231) read?
**A.** 0.2 µM

**Q.** What about the IC50 (MCF7) of the same compound?
**A.** 1.1 µM

**Q.** What about the IC50 [1] of the same compound?
**A.** 69.4 µM

**Q.** What does the source list for CCC(C)C(=O)O[C@H](CC=C(C)C)c1cc(OC)c2c(c1OC)C(=O)C=CC2=O (stereo partly specified)?
**A.** IC50 (MDA-MB-231): 5.9 µM; IC50 (MCF7): 4.5 µM; IC50 [1]: 93.6 µM

**Q.** With COc1cc([C@@H](CC=C(C)C)OC(=O)c2cccnc2)c(OC)c2c1C(=O)C=CC2=O as the compound, how does the IC50 (MDA-MB-231) read?
**A.** 6 µM

**Q.** What about the IC50 (MCF7) of the same compound?
**A.** 17.4 µM

**Q.** What about the IC50 [1] of the same compound?
**A.** 91.7 µM

**Q.** Which results are given for COc1cc([C@@H](CC=C(C)C)OC(=O)/C=C/c2ccccc2)c(OC)c2c1C(=O)C=CC2=O?
**A.** IC50 (MDA-MB-231): 2.4 µM; IC50 (MCF7): 3.9 µM; IC50 [1]: > 100 µM

**Q.** With COc1cc([C@@H](CC=C(C)C)OC(=O)C(C)C)c(OC)c2c1C(=O)C=CC2=O as the compound, how does the IC50 (MDA-MB-231) read?
**A.** 2.8 µM

**Q.** What about the IC50 (MCF7) of the same compound?
**A.** 3.7 µM

**Q.** And the IC50 [1]?
**A.** 69.3 µM

**Q.** Which IC50 (MDA-MB-231) does the source give for CCCC(=O)O[C@H](CC=C(C)C)c1cc(OC)c2c(c1OC)C(=O)C=CC2=O here?
**A.** 4.3 µM

**Q.** And the IC50 (MCF7)?
**A.** 5.1 µM

**Q.** And the IC50 [1]?
**A.** 86.3 µM

**Q.** For COc1cc([C@@H](CC=C(C)C)OC(=O)c2ccccc2)c(OC)c2c1C(=O)C=CC2=O, which IC50 (MDA-MB-231) is on record?
**A.** 2.2 µM

**Q.** What about the IC50 (MCF7) of the same compound?
**A.** 6.7 µM

**Q.** What about the IC50 [1] of the same compound?
**A.** > 100 µM

**Q.** Which results are given for COc1ccccc1C(=O)O[C@H](CC=C(C)C)c1cc(OC)c2c(c1OC)C(=O)C=CC2=O?
**A.** IC50 (MDA-MB-231): 4.4 µM; IC50 (MCF7): 21.3 µM; IC50 [1]: > 100 µM

**Q.** Which results are given for COc1cc([C@@H](CC=C(C)C)OC(=O)c2ccncc2)c(OC)c2c1C(=O)C=CC2=O?
**A.** IC50 (MDA-MB-231): 1.2 µM; IC50 (MCF7): 6.3 µM; IC50 [1]: > 100 µM

**Q.** Which IC50 (MDA-MB-231) does the source give for COc1cc([C@@H](CC=C(C)C)OC(=O)CCc2ccccc2)c(OC)c2c1C(=O)C=CC2=O here?
**A.** 3.7 µM

**Q.** And the IC50 (MCF7)?
**A.** 5.9 µM

**Q.** And the IC50 [1]?
**A.** > 100 µM

**Q.** For COc1ccc(OC)c2c1C(=O)C=C([C@@H](CC=C(C)C)OC(C)=O)C2=O, which IC50 (CNE) is on record?
**A.** 23.1 µM

**Q.** What about the IC50 (MDA-MB-231) of the same compound?
**A.** 7.2 µM

**Q.** What about the IC50 (L929) of the same compound?
**A.** > 100 µM

**Q.** And the IC50 (HCT-15)?
**A.** 29.6 µM

**Q.** For COc1ccc(CC(=O)O[C@H](CC=C(C)C)c2cc(OC)c3c(c2OC)C(=O)C=CC3=O)cc1, which IC50 (MDA-MB-231) is on record?
**A.** 2.3 µM

**Q.** What about the IC50 (MCF7) of the same compound?
**A.** 5.5 µM

**Q.** What about the IC50 [1] of the same compound?
**A.** > 100 µM

**Q.** Which IC50 (MDA-MB-231) does the source give for C/C=C/C(=O)O[C@H](CC=C(C)C)c1cc(OC)c2c(c1OC)C(=O)C=CC2=O here?
**A.** 1.5 µM

**Q.** What about the IC50 (MCF7) of the same compound?
**A.** 3.3 µM

**Q.** And the IC50 [1]?
**A.** 74.9 µM

**Q.** Which results are given for COc1cc([C@@H](CC=C(C)C)OC(=O)c2ccc([N+](=O)[O-])cc2)c(OC)c2c1C(=O)C=CC2=O?
**A.** IC50 (MDA-MB-231): 16.8 µM; IC50 (MCF7): 15.2 µM; IC50 [1]: > 100 µM

— ChEMBL document CHEMBL1806447, “Semi-synthesis and antitumor activity of 6-isomers of 5, 8-O-dimethyl acylshikonin derivatives” (Eur J Med Chem, 2011)
